Assay results: PMC3665005 (Gene therapy, 2012)

System: luciferase expression in liver
Assay: HD-stimulated expression after tail vein dosing, luciferase in liver by BLI
Assay type: in vivo, mice
Conditions: HD-stimulation, 5 min delay, 1 μg pGL3, 0.8 nmol peptide
Summary of the method: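 Albino ICR mice (three per group) received polyplex (1 μg pGL3, 0.8 nmol PEGylated peptide) in 50 μl HBM (5 mM Hepes, 0.27 M mannitol, pH 7.4) by tail vein. Saline at 9 wt/vol% body weight (1.8-2.25 ml) was given by tail vein over 5 sec. At 24 hrs, liver BLI under 3% isofluorane, 5 min after i.p. D-luciferin (2.4 mg). Mean and standard deviation reported.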

Substance | fold lower gene transfer relative to peptide 4 polyplexes | gene transfer compared with peptide 1 polyplexes (in words)
(Acr-DLys4)3-Acr-DLys-Cys-PEG [4D] | 5 fold | –
(Acr-DLys)3-Acr-DLys-Cys-PEG [1D] | – | equivalent
